# Screening data as filed in PubChem.
# SUMO1 PPI mod: modulators of SUMO1 protein-protein interactions, primary screen, biochemical, uHTS; hit rate 0.33% among 360,000; inhibition, % at 20 µM; SUMO1 binding to a labelled peptide, TR-FRET, 1 h; Small ubiquitin-related modifier 1 (Homo sapiens), P63165; AID 602429, 2012; in the data active means inhibition above about 37%
# Target sequence (P63165 whole entry, looked up): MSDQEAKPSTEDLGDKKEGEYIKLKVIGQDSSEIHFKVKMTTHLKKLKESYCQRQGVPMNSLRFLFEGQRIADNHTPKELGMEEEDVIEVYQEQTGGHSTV
# DNMT1 inh: human DNMT1 methyltransferase inhibitors, primary screen, biochemical, molecular beacon, fluorescence, HinP1I cleavage, uHTS. AID 588458, 2011. inhibition (reported as % activation of signal), % at 10 µM. hit rate 0.83% among 360,000; in the data active means inhibition above about 50%
# Scp-1 inhibitor: Scp-1 phosphatase inhibitors, primary screen, biochemical, colorimetric, uHTS; Carboxy-terminal domain RNA polymerase II polypeptide A small phosphatase 1 (Homo …; Recombinant Scp1, phosphopeptide, malachite green phosphate absorbance; inhibition, % at 20 µM; hit rate 0.88% among 340,000; AID 493091, 2011;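 active means inhibition above about 50% at 20 µM, limit read from the data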;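 further: plate controls were DMSO wells with enzyme for no effect and wells lacking enzyme for full effect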
#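 Times: enzyme reaction 45 min at room temperature, colour 5 min, stabilisation 30 min. Material: SCP-1 catalytic fragment, aa 76-261. Medium: Acidic Tris acetate buffer with magnesium and detergent. Signal: colorimetric free-phosphate detection, absorbance 630 nm. Read-out basis: % inhibition of SCP-1 phosphate liberation. Reagent: Phosphorylated 17-residue peptide substrate.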
# CSN deneddyl inh: inhibitors of CSN-mediated cullin deneddylation, primary screen, biochemical, fluorescence polarization, uHTS. COP9 signalosome complex subunit 5 (Homo sapiens), Q92905. Purified CSN, SCF-Nedd8-OG deneddylation. inhibition, % at 12.5 µM. hit rate 0.38% among 360,000;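 active means pattern-corrected inhibition above about 35%, with an unprinted fluorescence ratio check between 0.5 and 1.5, limit read from the data, passing the limit was not always enough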;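 further: 0% = enzyme with substrate and 100% = substrate without enzyme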
# Target sequence (Q92905 whole entry, looked up, one chain of several): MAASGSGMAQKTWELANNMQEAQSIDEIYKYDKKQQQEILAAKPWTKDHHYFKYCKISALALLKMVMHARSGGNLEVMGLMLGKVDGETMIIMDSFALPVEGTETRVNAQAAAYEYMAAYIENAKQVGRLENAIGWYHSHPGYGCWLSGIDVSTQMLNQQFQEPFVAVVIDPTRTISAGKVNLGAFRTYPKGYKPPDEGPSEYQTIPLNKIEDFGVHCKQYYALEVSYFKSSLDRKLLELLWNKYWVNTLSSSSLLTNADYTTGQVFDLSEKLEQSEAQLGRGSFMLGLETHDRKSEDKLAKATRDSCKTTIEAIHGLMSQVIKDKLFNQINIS
#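 Schedule: reaction 90 min, room temperature / Assay system: HEK293T-derived human Csn5 enzyme / Input: Csn5 at 0.24 nM final / Measure: inhibition of Csn5 cleavage, % / Control set: substrate-only high control, full reaction low control / Technique: fluorescence polarization of the substrate / Buffer or medium: Tris/NaCl/DTT buffer, pH 7.5 / Reagent: SCFSkp2-Nedd8OG substrate at 10 nM final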
# LMPTP block: LMPTP phosphatase inhibitors, primary screen, biochemical, fluorescence intensity, uHTS; hit rate 0.22% among 360,000; inhibition, % at 20 µM; recombinant LMPTP-A, OMFP fluorogenic substrate; Low molecular weight phosphotyrosine protein phosphatase (Homo sapiens), P24666;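 active means compounds that cut the enzyme signal by at least half of the control window in the single-dose screen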;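 further: plate controls were DMSO wells with enzyme plus substrate for no effect and substrate without enzyme for full effect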
# Target sequence (P24666 whole entry, looked up): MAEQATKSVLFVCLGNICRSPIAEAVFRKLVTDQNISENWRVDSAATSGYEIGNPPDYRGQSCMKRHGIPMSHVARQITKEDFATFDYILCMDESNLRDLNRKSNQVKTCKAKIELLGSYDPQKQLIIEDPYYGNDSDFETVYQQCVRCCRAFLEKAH
#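 Test system: LMPTP-A, protein tyrosine phosphatase of low molecular weight; Input: 0.625 nM enzyme; Incubation: 50 min dark incubation at room temperature; Signal: endpoint fluorescence intensity from OMFP dephosphorylation; Read-out basis: % inhibition versus control wells.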
# STEP inh: STEP phosphatase inhibitors, primary screen, biochemical, fluorescence intensity, uHTS; Tyrosine-protein phosphatase non-receptor type 5 (Homo sapiens), P54829; recombinant STEP, OMFP fluorogenic substrate; inhibition, % at 20 µM; hit rate 0.25% among 360,000; AID 588621, 2011;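 active means inhibition at 20 µM, scaled per plate between control wells, above about 37%, limit read from the data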;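 further: 0% = DMSO with enzyme and substrate and 100% = substrate only without enzyme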
#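 Also added – OMFP at 25 µM · Test system – STEP tyrosine phosphatase · Technique – FITC-channel fluorescence of OMFP product · Schedule – 20 min at room temperature, dark · Evaluation – control-normalized % inhibition with plate pattern correction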
# An asterisk follows results filed as active; · = not tested or not shown. The list is not random: actives were taken first. Their share in the collection is about 2%.
SMILES,SUMO1 PPI mod,DNMT1 inh,Scp-1 inhibitor,CSN deneddyl inh,LMPTP block,STEP inh
CC(C)(C)NC(=O)C1(C)CCC(=O)N1C1CCN(Cc2ccccc2)CC1 (stereo not drawn),10.5,-3.2,·,85.7*,-0.3,2.2
O=C1N(Cc2cccc(Cl)c2)C[C@@H]2C[C@@H](c3c[nH]c4ccccc34)N3CCC[C@@]123,-4.6,-13.0,-0.5,49.2*,4.0,-3.0
COc1ccc(Nc2oc(COc3ccc(Cl)cc3)nc2C#N)cc1,42.1*,0.2,-13.2,7.4,1.7,-4.7
COc1ccc(CN2CCNC(=O)C2CC(=O)NCc2cc(C)n(C)n2)c(F)c1 (stereo not drawn),0.8,-0.9,-1.8,-0.7,-2.4,-0.1
COc1cc(C(=O)NCC(=O)OCC(=O)c2cccc3ccccc23)cc(OC)c1OC,61.2*,6.1,-6.0,-1.2,0.5,-0.5
CC1(C(=O)NS(=O)(=O)Cc2cccc(Cl)c2)CCN1C(=O)Cc1cccs1 (stereo not drawn),-2.2,-15.5,·,71.3*,-1.8,2.4
CCN1C(=O)[C@H]2[C@@H](c3ccc(-c4ccc(C(C)=O)cc4)cc3)N[C@@](Cc3ccccc3)(C(=O)OC)[C@H]2C1=O,-8.3,-6.6,-3.0,-5.4,3.8,-0.1
Cc1csc2c(=O)sc(NC(=O)c3ccc(F)cc3)nc12,4.1,7.8,0.4,1.9,-1.9,-0.1
CC1CCCCN1CCNC(=O)C1CCCN(S(=O)(=O)c2cccc3nsnc23)C1 (stereo not drawn),-17.7,-5.0,-1.4,-0.1,1.9,0.7
CCC(C)(C)NC(=O)CN(C(=O)c1csnn1)c1ccccc1-c1ccccc1,2.5,1.8,-2.5,-4.6,-0.6,-0.6
C=Cc1ccc(Cn2nc(-c3ccccc3)ccc2=O)cc1,-3.0,0.2,-13.1,2.2,0.4,2.9
CCOC(=O)c1cc(C(=O)c2cc(Cl)ccc2O)coc1=N,-1.4,-7.3,-8.0,-4.1,0.7,-0.7
O=C1/C(=C\c2ccc(-c3ccccc3Cl)o2)SC(=S)N1CC1CCCO1 (stereo not drawn),-19.9,2.1,7.5,7.3,5.2,-2.2
Oc1ccc(Nc2nc3ccccc3nc2Nc2ccc(O)cc2)cc1,5.4,-16.2,60.3*,28.8,3.5,-3.1
COC(=O)c1c(N)sc2c1CCN(c1ncc(C(F)(F)F)cc1Cl)C2,-6.3,-2.7,-15.4,8.6,0.0,4.0
Cc1cc(-c2csc(NCc3ccccc3)n2)c(C)n1C,-1.4,75.3*,9.2,6.6,15.6,7.1
CN(C)c1ccc(CC(=O)c2nc3ccccc3s2)cc1,-1.1,-2.8,1.2,5.3,0.6,0.2
CCOC(=O)c1ccc(Cl)c(NC(=O)c2ccc(-c3ccccc3)cc2)c1,-4.8,27.4,-3.8,-0.9,-2.2,1.7
O=c1c(Cl)c(Cl)cnn1-c1ccccc1,-9.2,5.7,-4.0,-3.9,-1.0,2.8
O=C(O)c1ccc2c(c1)C1C=CCC1C(c1ccncc1)N2 (stereo not drawn),1.3,-1.5,9.0,5.6,-1.6,1.3
Cc1ccc(N2C(=O)c3cccc4c(N)ccc(c34)C2=O)c2cccnc12,-13.2,47.7,67.2*,-77.9,40.4,-22.6
CC(C)Cc1nnc(NC(=O)CCC(=O)N2CCN(Cc3ccccc3)CC2)s1,-2.5,2.3,-2.5,3.5,-1.5,-1.6
Cc1ccc(C)c(S(=O)(=O)Nc2cc(SCC(=O)O)c(O)c3ccccc23)c1,91.0*,19.1,13.2,6.5,11.4,7.1
COC(=O)c1cc(C(=O)N2CCN(c3cccc(C)c3C)CC2)cc([N+](=O)[O-])c1,61.3*,-5.7,5.4,0.7,0.4,2.3
CC(C)(C)NC(=O)CSc1nc(O)cc(=O)n1-c1ccccc1F,-0.9,12.2,3.5,56.2*,-1.0,-9.0
SMILES,SUMO1 PPI mod,DNMT1 inh,Scp-1 inhibitor,CSN deneddyl inh,LMPTP block,STEP inh
O=C(NNC(=O)c1cc2cc(Br)ccc2oc1=O)c1ccc(O)cc1O,-16.9,3.5,60.1*,53.9,53.6*,48.9*
N#Cc1c(NC(=O)c2ccccc2Cl)n(Cc2ccccc2)c2nc3ccccc3nc12,56.5*,53.6*,-0.9,74.0*,12.3,1.1
NC1=NC(=O)/C(=C/c2ccc(-c3ccc(S(N)(=O)=O)cc3)o2)S1,87.7*,9.3,6.4,33.6,3.7,-2.0
COc1ccc(OC)c(CN2C(=O)CSCC2(C)C(=O)NCc2ccccc2)c1 (stereo not drawn),1.2,·,·,-4.8,3.1,·
CCn1c(N)nc2c1c(=O)n(C)c(=O)n2C,8.6,15.1,1.2,1.8,-1.3,-0.5
FC(F)(F)C1=Nc2cccc3cccc(c23)N1,117.2*,108.2*,-0.8,11.6,87.1*,18.1
O=C(NCc1ccc(C(=O)O)cc1)OCc1ccccc1,-3.5,0.5,-5.0,1.9,0.4,0.9
Cc1ccc(C)c(NC(=O)CN(C)C(=O)c2ccc(-c3cccc(C(F)(F)F)c3)o2)c1,-9.2,5.9,-5.8,-0.4,3.4,2.0
N#CCCn1cc(/C=N/NC(N)=S)c(-c2ccccc2)n1,1.1,5.5,6.6,106.6*,-0.3,0.7
O=c1[nH]c(CSc2nnc(Nc3ccccc3)s2)nc2ccccc12,-2.9,14.4,-8.4,6.0,-0.4,-1.1
Cn1c(SCC(=O)Nc2ccc3nc(SCC(=O)N4CCCC4)sc3c2)nnc1-c1ccc(N)cc1,63.1*,23.9,64.8*,8.0,31.0,6.5
COc1ccc(C(=O)Nc2ccc(C(=O)Nc3nccs3)cc2)cc1[N+](=O)[O-],53.6*,-8.0,-8.3,-2.6,3.3,-0.1
C/C(N)=C(/C#N)C(=O)COc1ccc(Cl)cc1Cl,60.9*,-2.7,-7.3,2.6,3.2,-3.1
CC1=CC(C)[C@@H]2COC(c3ccc(O)cc3)[C@H]1C2C (stereo partly drawn),0.2,-16.3,-7.0,-0.5,0.5,0.6
COc1ccccc1-c1cc(C(=O)Nc2cccnc2Cl)no1,47.4*,-4.2,-3.8,-2.2,0.8,-1.0
O=C(N/N=C/c1c[nH]c2ccc(Br)cc12)C1CC1,-3.8,-12.6,-8.5,3.4,0.1,-2.5
